Tests used:
[1] = Inhibition of melanogenesis in mouse B16-4A5 cells at 30 uM after 72 hrs by spectrophotometry relative to control; assay type: functional; conditions: B16-4A5, 72 h
How it was run: (§1)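 Murine B16 melanoma 4A5 cells seeded at 2.0 × 10^4 cells/well in 24-well plates and cultured 24 h, then given test compound (DMSO, final 0.1%) plus 1 mM theophylline for 72 h. Cells trypsinized, washed and lysed in 1 M NaOH at 80 °C for 30 min; lysate absorbance read at 405 nm. Inhibition is corrected for cell viability, mean ± SEM (n = 4); IC50 determined graphically.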

[2] = Inhibition of melanogenesis in mouse B16-4A5 cells at 1 uM after 72 hrs by spectrophotometry relative to control; assay type: functional; conditions: B16-4A5, 72 h; how it was run: as §1
[3] = Inhibition of melanogenesis in mouse B16-4A5 cells after 72 hrs by spectrophotometry relative to control; assay type: functional, cell-based; how it was run: as §1
[4] = Inhibition of melanogenesis in mouse B16-4A5 cells at 3 uM after 72 hrs by spectrophotometry relative to control; assay type: functional; conditions: B16-4A5, 72 h; how it was run: as §1
[5] = Inhibition of melanogenesis in mouse B16-4A5 cells at 100 uM after 72 hrs by spectrophotometry relative to control; assay type: functional; conditions: B16-4A5, 72 h; how it was run: as §1
[6] = Cytotoxicity against mouse B16-4A5 cells assessed as viable cells at 30 uM after 72 hrs by WST-8 assay; assay type: cell-based; conditions: read-out: Activity
How it was run: (§2)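 B16 melanoma 4A5 cells (DMEM, 4.5 g/L glucose, 10% FBS, 37 °C, 5% CO2) seeded at 5.0 × 10^4 cells/well in 96-well plates, grown 24 h, then exposed to test compound (DMSO, final 0.1%) for 70 h. After a PBS wash, cells were given DMEM plus WST-8 for 2 h more. Formazan read at 450 nm (reference 655 nm).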

[7] = Inhibition of melanogenesis in mouse B16-4A5 cells at 10 uM after 72 hrs by spectrophotometry relative to control; assay type: functional; conditions: B16-4A5, 72 h; how it was run: as §1
[8] = Cytotoxicity against mouse B16-4A5 cells assessed as viable cells at 10 uM after 72 hrs by WST-8 assay; assay type: cell-based; conditions: read-out: Activity; how it was run: as §2
[9] = Inhibition of melanogenesis in mouse B16-4A5 cells at 300 uM after 72 hrs by spectrophotometry relative to control; assay type: functional; conditions: B16-4A5, 72 h
How it was run: (§3)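 B16 melanoma 4A5 cells were grown in DMEM (4.5 g/L glucose) with 10% FBS and penicillin/streptomycin at 37 °C, 5% CO2, then seeded at 2.0 × 10^4 cells/well. After 24 h, compound (DMSO stock, 0.1% DMSO final) was added with 1 mM theophylline for 72 h. Cells were trypsinized, washed, lysed in 1 M NaOH (80 °C, 30 min) and read at 405 nm. Inhibition was corrected for WST-8 viability; mean ± SEM, n = 4.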

[10] = Inhibition of melanogenesis in mouse B16-4A5 cells at 1000 uM after 72 hrs by spectrophotometry relative to control; assay type: functional; conditions: B16-4A5, 72 h; how it was run: as §3
[11] = Mus musculus, B16-4A5, 72 h, read-out: IC50

SMILES | inhibition at 30 µM [1] | inhibition at 1 µM [2] | IC50 [3] | inhibition at 3 µM [4] | inhibition at 100 µM [5] | viability at 72 h, 30 µM [6] | inhibition at 10 µM [7] | viability at 72 h, 10 µM [8] | IC50 [3, 11] | inhibition at 300 µM [9] | inhibition at 1000 µM [10]
O=C[C@]1(/C=C\O[C@@H]2O[C@H](CO)[C@@H](O)[C@H](O)[C@H]2O)CC[C@H](COC(=O)C(=C/c2ccc(O)cc2)/C(=C\c2ccc(O)c(O)c2)C(=O)OC[C@H]2CC[C@](C=O)(/C=C\O[C@@H]3O[C@H](CO)[C@@H](O)[C@H](O)[C@H]3O)[C@@H](O)C2)C[C@@H]1O | 34.8% | 28.6% | > 100 µM | 30.2% | 16.7% | > 95.2% | 31.8% |  |  |  | 
O=C[C@]1(/C=C\O[C@@H]2O[C@H](CO)[C@@H](O)[C@H](O)[C@H]2O)CC[C@H](COC(=O)C2=Cc3cc(O)c(O)cc3[C@@H](c3ccc(O)cc3)[C@@H]2C(=O)OC[C@H]2CC[C@](C=O)(/C=C\O[C@@H]3O[C@H](CO)[C@@H](O)[C@H](O)[C@H]3O)[C@@H](O)C2)C[C@@H]1O | 2.9% | 9.2% | > 100 µM | 8.7% | 8.7% | > 80.3% | 3.6% |  |  |  | 
O=C[C@]1(/C=C\O[C@@H]2O[C@H](CO)[C@@H](O)[C@H](O)[C@H]2O)CC[C@H](COC(=O)C2=Cc3ccc(O)c(O)c3[C@@H](c3ccc(O)cc3)[C@@H]2C(=O)OC[C@H]2CC[C@](C=O)(/C=C\O[C@@H]3O[C@H](CO)[C@@H](O)[C@H](O)[C@H]3O)[C@@H](O)C2)C[C@@H]1O | 8.4% | 12.8% | > 100 µM | 14.9% | -27.9% | > 80.3% | 9.4% |  |  |  | 
O=C[C@]1(/C=C\O[C@@H]2O[C@H](CO)[C@@H](O)[C@H](O)[C@H]2O)CC[C@H](COC(=O)/C=C/c2ccc(O)c(O)c2)C[C@@H]1O | 11.4% | -3.8% | > 100 µM | -8.5% | 12.2% | > 95.2% | 9.3% |  |  |  | 
CO[C@@H]1C[C@]2(CC[C@H](COC(=O)/C=C/c3ccc(O)c(O)c3)C[C@@H]2O)[C@@H](OC)O1 | 62.8% | 34.7% | 3.6 µM | 42.8% | 66.8% | > 95.2% | 65.2% |  |  |  | 
CO[C@H]1C[C@]2(CC[C@H](COC(=O)/C=C/c3ccc(O)c(O)c3)C[C@@H]2O)[C@H](OC)O1 | 60% | 13.5% | 19.3 µM | 16.9% | 81.2% | > 80.3% | 36.4% |  |  |  | 
CC1(C)C[C@H](OC(=O)c2ccccc2)[C@@]23CC[C@@H](O)[C@@](C)(CC[C@H]12)C3 |  | 45.3% |  | 40.2% |  | 7.9% | 66.7% | 75.9% | 3 µM |  | 
CC(C)[C@@H]1CC[C@@](C)(O)[C@H]2CCC(C=O)=C[C@@H]12 | 50.8% | 19.2% | 26.2 µM | 29.9% | 66.3% | > 80.3% | 35.8% |  |  |  | 
CC(C)[C@H]1CC[C@]2(C)[C@@H](O)CCC(C=O)=C[C@@H]12 | 37.7% | -4.4% | 57.5 µM | 9.2% | 58.8% | > 80.3% | 14.7% |  |  |  | 
CC(C)[C@H]1CC[C@]2(C)C(=O)CCC(C=O)=C[C@@H]12 | 68.5% | 45.5% | 2.5 µM | 50.3% | 80.6% | > 95.2% | 57.6% |  |  |  | 
C=C1/C=C/[C@H](C(C)C)CCC(=C)[C@H](O)CC1 | 61.2% | 28.9% | 17.3 µM | 30.5% | 62.2% | > 95.2% | 40.6% |  |  |  | 
O=C[C@]1(CCO[C@@H]2O[C@H](CO)[C@@H](O)[C@H](O)[C@H]2O)CC[C@H](COC(=O)C(=C/c2ccc(O)cc2)/C(=C\c2ccc(O)c(O)c2)C(=O)OC[C@H]2CC[C@](C=O)(CCO[C@@H]3O[C@H](CO)[C@@H](O)[C@H](O)[C@H]3O)[C@@H](O)C2)C[C@@H]1O | 24.2% | 8.1% |  | 18% | 29.8% | > 95.2% | 18.4% |  |  |  | 
O=C(OC[C@H]1CC[C@](CO)(CCO[C@@H]2O[C@H](CO)[C@@H](O)[C@H](O)[C@H]2O)[C@@H](O)C1)C(=C/c1ccc(O)cc1)/C(=C\c1ccc(O)c(O)c1)C(=O)OC[C@H]1CC[C@](CO)(CCO[C@@H]2O[C@H](CO)[C@@H](O)[C@H](O)[C@H]2O)[C@@H](O)C1 | 32.3% | 22.3% | > 100 µM | 27.2% | 25.3% | > 80.3% | 27.3% |  |  |  | 
O=C(OC[C@H]1CC[C@](CO)(CCO)[C@@H](O)C1)C(=C/c1ccc(O)cc1)/C(=C\c1ccc(O)c(O)c1)C(=O)OC[C@H]1CC[C@](CO)(CCO)[C@@H](O)C1 | 49.8% | 36.1% |  | 45% | 44.2% | > 95.2% | 59% |  | 5 µM |  | 
COc1ccc(/C=C(C(=O)OC[C@H]2CC[C@](CO)(CCO)[C@@H](O)C2)\C(=C/c2ccc(OC)c(OC)c2)C(=O)OC[C@H]2CC[C@](CO)(CCO)[C@@H](O)C2)cc1 | -19.9% | 34.4% |  | 24.1% | -15.7% | 68.8% | 8.1% | 82% |  |  | 
COC(=O)C(=C/c1ccc(OC)cc1)/C(=C\c1ccc(OC)c(OC)c1)C(=O)OC | 35.9% | 49% |  | 48.4% | 11.5% | > 74.5% | 43.6% |  |  |  | 
OCC[C@@]1(CO)CC[C@H](CO)C[C@@H]1O | 51.6% | 45% |  | 55.1% | 25.6% | > 95.2% | 55.9% |  | 2 µM |  | 
OC[C@H]1CC[C@](CO)(CCO[C@@H]2O[C@H](CO)[C@@H](O)[C@H](O)[C@H]2O)[C@@H](O)C1 | -2.5% | 16.1% |  | 17.9% | -9.4% | > 80.3% | 15.3% |  |  |  | 
C=C1CC[C@@H](O)[C@]2(C)CC[C@@H](C(C)C)[C@H](O)[C@@H]12 | 54.7% | 42.3% | 8.4 µM | 39.7% | 59.2% | > 74.5% | 53.8% |  |  |  | 
CC(C)[C@@H]1CC[C@@](C)(O)[C@@H]2CCC(C=O)=C[C@H]21 | 65.9% | 25% | 5.1 µM | 45.5% | 48.8% | > 80.3% | 64% |  |  |  | 
CC(C)[C@@H]1CC[C@@]2(C)[C@H](O)CCC(C=O)=C[C@@H]12 [APHANAMOL II] | 28.3% | 37.6% | > 100 µM | 34.3% | 42.1% | > 74.5% | 32.9% |  |  |  | 
OC[C@H]1O[C@@H](Oc2ccc(O)cc2)[C@H](O)[C@@H](O)[C@@H]1O [ARBUTIN] | 20.4% |  |  |  | 38.1% |  | 10.6% |  | 174 µM | 61.5% | 83.7%

Source: ChEMBL document CHEMBL3259598, “Lignan dicarboxylates and terpenoids from the flower buds of Cananga odorata and their inhibitory effects on melanogenesis” (J Nat Prod, 2014)
